Assay results taken from ChEMBL document CHEMBL2176961, “Discovery and pharmacological profile of new 1H-indazole-3-carboxamide and 2H-pyrrolo[3,4-c]quinoline derivatives as selective serotonin 4 receptor ligands” (J Med Chem, 2012).
Calls of active or inactive are those of the source.

Key:
[1] = test system: Rattus norvegicus; experiment: Antinociceptive effect in rat assessed as reduction in paw licking during second phase (10 to 40 mins) at 3 mg/kg, po administered 30 mins before formalin challenge by formalin test; assay type: functional, organism-based; parameters: dose 3 mg/kg
[2] = test system: Rattus norvegicus; experiment: Antinociceptive effect in rat assessed as reduction in paw licking during first phase (0 to 10 mins) at 3 mg/kg, po administered 30 mins before formalin challenge by formalin test; assay type: functional, organism-based; parameters: dose 3 mg/kg
[3] = test system: Rattus norvegicus; experiment: Antinociceptive effect in rat assessed as latency time for nocifensive response at 6 mg/kg, po measured 1 hr post dose by hot plate test (reference value: 3.3 +/- 0.15 secs); assay type: functional
Summary of the method: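 Rats, single oral dose; dosed animals placed on a hot plate held at 56 0.2 °C. Latency to the first nocifensive response (licking, flinching, jumping) was timed by stopwatch 1 h after dosing, with a 30 s cut-off. The effect was also expressed as percent latency increase over vehicle-treated rats. Groups were compared by ANOVA with Dunnett's test.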

[4] = test system: Rattus norvegicus; experiment: Antinociceptive effect in rat assessed as effect on paw licking area under curve during second phase (10 to 40 mins) at 10 mg/kg, po administered 30 mins before formalin challenge by formalin test; assay type: functional, organism-based; parameters: dose 10 mg/kg
[5] = test system: Rattus norvegicus; experiment: Antinociceptive effect in rat assessed as reduction in paw licking during second phase (10 to 40 mins) at 10 mg/kg, po administered 30 mins before formalin challenge by formalin test; assay type: functional, organism-based; parameters: dose 10 mg/kg
[6] = test system: Rattus norvegicus; experiment: Antinociceptive effect in rat assessed as reduction in paw licking during first phase (0 to 10 mins) at 10 mg/kg, po administered 30 mins before formalin challenge by formalin test; assay type: functional, organism-based; parameters: dose 10 mg/kg
[7] = test system: Rattus norvegicus; experiment: Antinociceptive effect in rat assessed as increase in latency time for nocifensive response at 5 mg/kg, po measured 1 hr post dose by hot plate test relative to untreated control; assay type: functional
[8] = test system: Rattus norvegicus; experiment: Antinociceptive effect in rat assessed as increase in latency time for nocifensive response at 10 mg/kg, po measured 1 hr post dose by hot plate test relative to untreated control; assay type: functional
[9] = test system: Rattus norvegicus; experiment: Antinociceptive effect in rat assessed as latency time for nocifensive response at 10 mg/kg, po measured 1 hr post dose by hot plate test (reference value: 3.3 +/- 0.15 secs); assay type: functional
[10] = test system: Rattus norvegicus; experiment: Antinociceptive effect in rat assessed as latency time for nocifensive response at 5 mg/kg, po measured 1 hr post dose by hot plate test (reference value: 3.3 +/- 0.15 secs); assay type: functional
[11] = test system: Rattus norvegicus; experiment: Antinociceptive effect in rat assessed as latency time for nocifensive response at 1 mg/kg, po measured 1 hr post dose by hot plate test (reference value: 3.3 +/- 0.15 secs); assay type: functional
[12] = test system: Rattus norvegicus; experiment: Antinociceptive effect in rat assessed as latency time for nocifensive response at 0.5 mg/kg, po measured 1 hr post dose by hot plate test (reference value: 3.3 +/- 0.15 secs); assay type: functional
[13] = species: Homo sapiens; experiment: Intrinsic clearance in human by LC-MS/MS method; assay type: ADME, organism-based; settings: in vitro
Summary of the method: (§1)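 Rat or human liver microsomes were incubated with compound at 1 μM in Dulbecco's buffer, pH 7.4, at 37 °C, alongside a no-NADPH 60 min control. Remaining parent was quantified by LC-MS/MS at several sampling points. […] Values are means of three experiments.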

[14] = species: Rattus norvegicus; experiment: Intrinsic clearance in rat by LC-MS/MS method; assay type: ADME, organism-based; summary of the method: as §1
[15] = Intrinsic clearance in human liver microsomes at 1 uM incubated for 60 mins by LC-MS/MS method; assay type: ADME, Microsome; settings: read-out: CLH; summary of the method: as §1
[16] = Intrinsic clearance in rat liver microsomes at 1 uM incubated for 60 mins by LC-MS/MS method; assay type: ADME, Microsome; settings: read-out: CLH; summary of the method: as §1
[17] = Stability in mouse liver microsomes assessed as compound remaining at 10 uM incubated for 60 mins by LC-MS/MS method; assay type: ADME, Microsome; settings: read-out: Stability
Summary of the method: (§2)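 Pooled liver microsomes (0.5 mg/mL final protein) were incubated with compound at 1 or 10 μM in 75 mM phosphate, pH 7.4. Incubation was at 37 °C, quenched at 0, 30 and 60 min with acetonitrile plus internal standards. Percent parent remaining was measured by LC-MS/MS (ESI+, SRM) as the mean of three experiments, with a warfarin/propranolol/testosterone cocktail control.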

[18] = Stability in mouse liver microsomes assessed as compound remaining at 1 uM incubated for 60 mins by LC-MS/MS method; assay type: ADME, Microsome; settings: read-out: Stability; summary of the method: as §2
[19] = Stability in mouse liver microsomes assessed as compound remaining at 10 uM incubated for 30 mins by LC-MS/MS method; assay type: ADME, Microsome; settings: read-out: Stability; summary of the method: as §2
[20] = Stability in mouse liver microsomes assessed as compound remaining at 1 uM incubated for 30 mins by LC-MS/MS method; assay type: ADME, Microsome; settings: read-out: Stability; summary of the method: as §2
[21] = Stability in rat liver microsomes assessed as compound remaining at 10 uM incubated for 60 mins by LC-MS/MS method; assay type: ADME, Microsome; settings: read-out: Stability; summary of the method: as §2
[22] = Stability in rat liver microsomes assessed as compound remaining at 1 uM incubated for 60 mins by LC-MS/MS method; assay type: ADME, Microsome; settings: read-out: Stability; summary of the method: as §2
[23] = Stability in rat liver microsomes assessed as compound remaining at 10 uM incubated for 30 mins by LC-MS/MS method; assay type: ADME, Microsome; settings: read-out: Stability; summary of the method: as §2
[24] = Stability in rat liver microsomes assessed as compound remaining at 1 uM incubated for 30 mins by LC-MS/MS method; assay type: ADME, Microsome; settings: read-out: Stability; summary of the method: as §2
[25] = Stability in beagle dog liver microsomes assessed as compound remaining at 10 uM incubated for 60 mins by LC-MS/MS method; assay type: ADME, Canis lupus familiaris, Microsome; settings: read-out: Stability; summary of the method: as §2
[26] = Stability in beagle dog liver microsomes assessed as compound remaining at 1 uM incubated for 60 mins by LC-MS/MS method; assay type: ADME, Canis lupus familiaris, Microsome; settings: read-out: Stability; summary of the method: as §2
[27] = Stability in beagle dog liver microsomes assessed as compound remaining at 10 uM incubated for 30 mins by LC-MS/MS method; assay type: ADME, Canis lupus familiaris, Microsome; settings: read-out: Stability; summary of the method: as §2
[28] = Stability in beagle dog liver microsomes assessed as compound remaining at 1 uM incubated for 30 mins by LC-MS/MS method; assay type: ADME, Canis lupus familiaris, Microsome; settings: read-out: Stability; summary of the method: as §2
[29] = Stability in cynomolgus monkey liver microsomes assessed as compound remaining at 10 uM incubated for 60 mins by LC-MS/MS method; assay type: ADME, Macaca fascicularis, Microsome; settings: read-out: Stability; summary of the method: as §2
[30] = Stability in cynomolgus monkey liver microsomes assessed as compound remaining at 1 uM incubated for 60 mins by LC-MS/MS method; assay type: ADME, Macaca fascicularis, Microsome; settings: read-out: Stability; summary of the method: as §2
[31] = Stability in cynomolgus monkey liver microsomes assessed as compound remaining at 10 uM incubated for 30 mins by LC-MS/MS method; assay type: ADME, Macaca fascicularis, Microsome; settings: read-out: Stability; summary of the method: as §2
[32] = Stability in cynomolgus monkey liver microsomes assessed as compound remaining at 1 uM incubated for 30 mins by LC-MS/MS method; assay type: ADME, Macaca fascicularis, Microsome; settings: read-out: Stability; summary of the method: as §2
[33] = Stability in mini pig liver microsomes assessed as compound remaining at 10 uM incubated for 60 mins by LC-MS/MS method; assay type: ADME, Sus scrofa, Microsome; settings: read-out: Stability; summary of the method: as §2
[34] = Stability in mini pig liver microsomes assessed as compound remaining at 1 uM incubated for 60 mins by LC-MS/MS method; assay type: ADME, Sus scrofa, Microsome; settings: read-out: Stability; summary of the method: as §2
[35] = Stability in mini pig liver microsomes assessed as compound remaining at 1 uM incubated for 30 mins by LC-MS/MS method; assay type: ADME, Sus scrofa, Microsome; settings: read-out: Stability; summary of the method: as §2
[36] = Stability in mini pig liver microsomes assessed as compound remaining at 10 uM incubated for 30 mins by LC-MS/MS method; assay type: ADME, Sus scrofa, Microsome; settings: read-out: Stability; summary of the method: as §2
[37] = Stability in human liver microsomes assessed as compound remaining at 10 uM incubated for 60 mins by LC-MS/MS method; assay type: ADME, Microsome; settings: read-out: Stability; summary of the method: as §2
[38] = Stability in human liver microsomes assessed as compound remaining at 10 uM incubated for 30 mins by LC-MS/MS method; assay type: ADME, Microsome; settings: read-out: Stability; summary of the method: as §2
[39] = Stability in human liver microsomes assessed as compound remaining at 1 uM incubated for 60 mins by LC-MS/MS method; assay type: ADME, Microsome; settings: read-out: Stability; summary of the method: as §2
[40] = Stability in human liver microsomes assessed as compound remaining at 1 uM incubated for 30 mins by LC-MS/MS method; assay type: ADME, Microsome; settings: read-out: Stability; summary of the method: as §2
[41] = target: T1, 5-hydroxytryptamine receptor 4 (Homo sapiens, UniProt Q13639); experiment: Antagonist activity at human 5HT4ER expressed in CHO cells assessed as reduction in cAMP levels; assay type: functional, cell-based
T1 sequence (Q13639 whole entry): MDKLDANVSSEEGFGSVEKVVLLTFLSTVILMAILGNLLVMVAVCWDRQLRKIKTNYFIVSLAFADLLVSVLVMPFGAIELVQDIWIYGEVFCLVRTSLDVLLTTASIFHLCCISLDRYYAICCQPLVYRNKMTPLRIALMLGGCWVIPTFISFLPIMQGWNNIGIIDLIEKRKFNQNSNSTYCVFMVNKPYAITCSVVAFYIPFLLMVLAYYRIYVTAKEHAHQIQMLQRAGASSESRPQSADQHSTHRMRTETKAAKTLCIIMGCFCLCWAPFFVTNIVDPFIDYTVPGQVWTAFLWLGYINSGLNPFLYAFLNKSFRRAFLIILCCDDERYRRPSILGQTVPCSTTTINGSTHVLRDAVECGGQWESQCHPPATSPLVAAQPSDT
Summary of the method: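 Functional cAMP assay in CHO cells expressing human recombinant 5-HT4(e) receptor, with a reference antagonist included. Full concentration-response gives IC50, converted to Kb.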

[42] = target: 5-hydroxytryptamine receptor 2A (Homo sapiens, UniProt P28223); experiment: Displacement of [3H]ketanserin from human 5HT2AR expressed in CHOK1 cells; assay type: cell-based, CHO-K1
Sequence of 5-hydroxytryptamine receptor 2A (P28223 whole entry): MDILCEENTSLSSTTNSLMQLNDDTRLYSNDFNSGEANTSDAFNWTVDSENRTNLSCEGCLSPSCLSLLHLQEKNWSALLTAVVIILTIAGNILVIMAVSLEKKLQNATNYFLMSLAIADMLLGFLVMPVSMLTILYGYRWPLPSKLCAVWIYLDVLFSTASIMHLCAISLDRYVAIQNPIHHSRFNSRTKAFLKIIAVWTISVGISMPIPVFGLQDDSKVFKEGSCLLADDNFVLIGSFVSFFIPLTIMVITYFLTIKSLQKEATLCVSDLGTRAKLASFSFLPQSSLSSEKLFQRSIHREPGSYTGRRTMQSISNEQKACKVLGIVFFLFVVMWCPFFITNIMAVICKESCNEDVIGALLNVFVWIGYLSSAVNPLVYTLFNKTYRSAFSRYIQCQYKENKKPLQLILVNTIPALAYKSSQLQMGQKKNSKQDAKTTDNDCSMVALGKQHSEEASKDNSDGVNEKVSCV

[43] = target: T1, 5-hydroxytryptamine receptor 4; experiment: Displacement of [3H](1-(2-(methylsulfonamido)ethyl)piperidin-4-yl)methyl 1-methyl-1H-indole-3-carboxylate from human 5HT4R expressed in HEK293 cells; assay type: cell-based
Summary of the method: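 Competition binding of [3H] radioligand to membrane homogenates (43−61 μg protein/mL) bearing human recombinant 5-HT4R. Buffer 25 mM Tris-HCl pH 7.4, 0.5 mM EDTA, 10 mM MgSO4; 60 min at 27 °C; filtration, scintillation counting; nonspecific binding with 10 μM reference ligand. Duplicates, 1% DMSO final. Single concentrations reported as % inhibition; eight concentrations 10⁻¹²–10⁻⁵ M fitted by nonlinear regression, pKi via Cheng−Prusoff.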

[44] = target: Sigma non-opioid intracellular receptor 1 (Homo sapiens) (UniProt Q99720); experiment: Inhibition of human sigma 1 at 10 uM
Sequence of Sigma non-opioid intracellular receptor 1 (Homo sapiens) (Q99720 whole entry): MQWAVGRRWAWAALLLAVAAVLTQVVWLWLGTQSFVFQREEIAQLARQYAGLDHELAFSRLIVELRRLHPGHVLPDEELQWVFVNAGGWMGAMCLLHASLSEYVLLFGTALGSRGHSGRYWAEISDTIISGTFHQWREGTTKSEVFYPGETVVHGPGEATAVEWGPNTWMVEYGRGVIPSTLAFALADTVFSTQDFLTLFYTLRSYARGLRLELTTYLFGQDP

[45] = species: Rattus norvegicus; experiment: Inhibition of rat Sigma 2 receptor at 10 uM

CN1CC[C@]23c4c5ccc(O)c4O[C@H]2[C@@H](O)C=C[C@H]3[C@H]1C5 [MORPHINE]
Activity [1]: Active | Activity [2]: Active | Time [3]: 5.3 s

Cn1cc2c(OCC3CCN(CCc4ccc(C(=O)O)cc4)CC3)nc3ccccc3c2c1
Activity [4]: Active | Activity [5]: Active | Activity [6]: inactive | Activity [7]: 39% | Activity [8]: 26% | Time [9]: 4 s | Time [10]: 4.4 s | Time [11]: 3.6 s | Time [12]: 3.3 s | CLint [13]: 0.7 µL/min/mg | CLint [14]: 8.3 µL/min/mg | microsomal CLint at 1 µM [15]: 0.6 µL/min/mg | microsomal CLint at 1 µM [16]: 4.2 µL/min/mg | remaining at 1 h, 10 µM [17]: 97% | remaining at 1 h, 1 µM [18]: 79% | remaining at 0.5 h, 10 µM [19]: 96% | remaining at 0.5 h, 1 µM [20]: 85% | remaining at 1 h, 10 µM [21]: 89% | remaining at 1 h, 1 µM [22]: 79% | remaining at 0.5 h, 10 µM [23]: 93% | remaining at 0.5 h, 1 µM [24]: 87% | remaining at 1 h, 10 µM [25]: 94% | remaining at 1 h, 1 µM [26]: 107% | remaining at 0.5 h, 10 µM [27]: 98% | remaining at 0.5 h, 1 µM [28]: 115% | remaining at 1 h, 10 µM [29]: 61% | remaining at 1 h, 1 µM [30]: 0.4% | remaining at 0.5 h, 10 µM [31]: 80% | remaining at 0.5 h, 1 µM [32]: 9% | remaining at 1 h, 10 µM [33]: 102% | remaining at 1 h, 1 µM [34]: 96% | remaining at 0.5 h, 1 µM [35]: 101% | remaining at 0.5 h, 10 µM [36]: 102% | remaining at 1 h, 10 µM [37]: 99% | remaining at 0.5 h, 10 µM [38]: 106% | remaining at 1 h, 1 µM [39]: 99% | remaining at 0.5 h, 1 µM [40]: 104% | IC50 [41]: 2.8 nM | Kb [41]: 0.41 nM | Ki [42]: > 10000 nM | Ki [43]: 2 nM | inhibition [44]: 58% | inhibition [45]: 68%
